Laboratory results taken from ChEMBL document CHEMBL4261486, “2-Arylaminobenzothiazole-arylpropenone conjugates as tubulin polymerization inhibitors” (Medchemcomm, 2017).
Calls of active or inactive are those of the source. No cut-off for these calls is given here.

Legend:
HeLa [1] = experiment: Cell cycle arrest in human HeLa cells assessed as accumulation at G2/M phase at 3 uM after 24 hrs by propidium iodide staining based flow cytometry (reference value: 33.4%); assay type: functional
HeLa [2] = experiment: Upregulation of cyclin-B1 expression in human HeLa cells at 3 uM after 24 hrs by Western blot analysis; assay type: functional, cell-based
In short: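 HeLa cells were treated with 3 μM for 24 h, with a DMSO vehicle control. Cyclin B1 protein was detected by immunoblot with tubulin as loading control.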

MIA PaCa-2 = experiment: Antiproliferative activity against human MIAPaCa2 cells after 48 hrs by sulforhodamine B assay; assay type: functional, cell-based; conditions: MIA PaCa-2, 48 h
In short: (§1)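 Cells grown in DMEM with 10% FBS at 37 °C under 5% CO2. Plated cells were allowed 24 h before drug, then exposed continuously for 48 h at 0.01, 0.1, 1, 10 and 100 μM. Monolayers were fixed with cold 10% TCA for 1 h at 4 °C and stained with 0.057% SRB in 1% acetic acid for 30 min. Bound dye was read at 510 nm. IC50 is the 50% growth-inhibitory concentration, using time-zero and control readings.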

HeLa [3] = experiment: Antiproliferative activity against human HeLa cells after 48 hrs by sulforhodamine B assay; assay type: functional, cell-based; in short: as §1
[4] = Inhibition of bovine brain tubulin polymerization pretreated followed by GTP addition measured at 1 min interval for 1 hr by fluorescence reporter based assay; parameters: species or system Bos taurus
In short: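 Bovine brain tubulin (2 mg/mL) was pre-incubated with compound at 1, 2, 3, 4 and 5 μM. The buffer was PEM (80 mM PIPES, 0.5 mM EGTA, 2 mM MgCl2, pH 6.9) with 10 μM fluorescent reporter and 1 mM GTP at 37 °C. Fluorescence (ex 360 / em 420 nm) was read every min for 1 h. IC50 was derived from these concentrations.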

Tubulin (Homo sapiens) [5] = target: T1, Tubulin (Homo sapiens) (UniProt P68371+Q9H4B7+P0DPH7+P68366+Q13509+Q71U36+P04350+Q3ZCM7+P07437+P68363+Q9BQE3+Q6PEY2+Q13885+Q9BVA1+Q9BUF5); experiment: Inhibition of tubulin polymerization in human HeLa cells assessed as appearance of irregular microtubule at 3 uM after 24 hrs by DAPI staining based confocal microscopic analysis; assay type: cell-based
In short: (§2)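 HeLa cells on coverslips were exposed to 3 μM for 24 h and fixed in 3.5% formaldehyde in PBS. They were permeabilized with Triton X-100/Tween-20 and blocked in 2% BSA. Primary antitubulin antibody (1:200) was applied for 4 h, then FITC anti-mouse secondary (1:500) for 1 h. Nuclei were counterstained with DAPI and imaged by confocal microscopy at 60×, with a DMSO control.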

HeLa [6] = experiment: Induction of cyclin-B1 mRNA expression in human HeLa cells by qRT-PCR analysis; assay type: functional, cell-based
Tubulin (Homo sapiens) [7] = target: T1, Tubulin (Homo sapiens); experiment: Inhibition of tubulin polymerization in human HeLa cells assessed as appearance of rounded microtubule at 3 uM after 24 hrs by DAPI staining based confocal microscopic analysis; assay type: cell-based; in short: as §2
Tubulin (Homo sapiens) [8] = target: T1, Tubulin (Homo sapiens); experiment: Inhibition of tubulin polymerization in human HeLa cells assessed as disruption of microtubule organization at 3 uM after 24 hrs by DAPI staining based confocal microscopic analysis; assay type: cell-based; in short: as §2
HeLa [9] = experiment: Induction of mitochondrial membrane potential loss in human HeLa cells assessed as collapse of the mitochondrial membrane potential at 1 uM after 24 hrs by Rh-123 staining based spectrofluorimetric method relative to control; assay type: functional
In short: (§3)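 HeLa cells, seeded at 5 × 10^5 cells per mL overnight, were exposed to 1 μM for 24 h. Cells were trypsinized and incubated in PBS with Rhodamine-123 (10 μg/mL) for 30 min at room temperature, then washed. Fluorescence was read on a spectrofluorometer relative to control. Data are mean ± SD of three independent experiments.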

HeLa [10] = experiment: Induction of apoptosis in human HeLa cells assessed as appearance of condensed nuclei at 1 uM after 24 hrs by Hoechst […] staining based fluorescence microscopic analysis; assay type: functional, cell-based
In short: (§4)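 HeLa cells, 5 × 10^4 per well, were allowed 24 h to adhere. They were then exposed to 1 μM for 24 h at 37 °C and fixed in 4% paraformaldehyde for 10 min at 4 °C. Staining was with Hoechst […] at 5 μg/mL for 30 min at room temperature. Nuclear morphology was scored by fluorescence microscopy (ex 350, em 460 nm).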

HeLa [11] = experiment: Induction of reactive oxygen species generation in human HeLa cells at 1 uM after 24 hrs by carboxy-DCFH-DA staining based fluorescence microscopic analysis; assay type: functional, cell-based
In short: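 Cells were treated with 1 μM for 24 h, then loaded with carboxy-DCFH-DA (10 μM) for 30 min at room temperature in the dark. They were resuspended in PBS at 5 × 10^4 cells per mL. DCF fluorescence was read by spectrofluorometer (ex 488 / em 525 nm per methods; 485/535 nm per legend), and images were taken by fluorescence microscopy.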

A549 = experiment: Antiproliferative activity against human A549 cells after 48 hrs by sulforhodamine B assay; assay type: functional, cell-based; conditions: A549, 48 h; in short: as §1
Tubulin (Homo sapiens) [12] = target: T1, Tubulin (Homo sapiens); experiment: Inhibition of tubulin polymerization in human HeLa cells assessed as increase of tubulin in soluble fraction at 3 uM after 24 hrs by Western blot analysis; assay type: cell-based
In short: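 HeLa cells, 1 × 10^5 per well, were treated for 24 h (3 μM for test conjugates). The soluble fraction was extracted with warm PIPES/Triton lysis buffer for 3 min at 30 °C, and the remaining polymerized fraction was taken in Laemmli buffer. Equal volumes were run by SDS-10% PAGE and immunoblotted for α-tubulin (1:2000) with HRP secondary and ECL detection.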

MDA-MB-231 = experiment: Antiproliferative activity against human MDA-MB-231 cells after 48 hrs by sulforhodamine B assay; assay type: functional, cell-based; conditions: MDA-MB-231, 48 h; in short: as §1
HeLa [13] = experiment: Induction of apoptosis in human HeLa cells assessed as appearance of condensed nuclei after 24 hrs by Hoechst […] staining based fluorescence microscopic analysis; assay type: functional, cell-based; in short: as §4
HeLa [14] = experiment: Induction of mitochondrial membrane potential loss in human HeLa cells at 1 uM after 24 hrs by Rh-123 staining based spectrofluorimetric method relative to control; assay type: functional; in short: as §3

| Compound | Activity (HeLa [1]) [%] | Activity (HeLa [2]) | IC50 (MIA PaCa-2) [nM] | IC50 (HeLa [3]) [nM] | IC50 [4] [nM] | inhibition (Tubulin (Homo sapiens) [5]) | Activity (HeLa [6]) | inhibition (Tubulin (Homo sapiens) [7]) | inhibition (Tubulin (Homo sapiens) [8]) | Activity (HeLa [9]) [%] | Activity (HeLa [10]) | Activity (HeLa [11]) | IC50 (A549) [nM] | inhibition (Tubulin (Homo sapiens) [12]) | IC50 (MDA-MB-231) [nM] | Activity (HeLa [13]) | Activity (HeLa [14]) [%] |
| --- | --- | --- | --- | --- | --- | --- | --- | --- | --- | --- | --- | --- | --- | --- | --- | --- | --- |
| COc1ccc2nc(-c3ccc(N/C=C\C(=O)c4ccc(OC)c(F)c4)cc3)sc2c1 | 88.7 | Active | 1300 | 500 | 2200 | Active | Active | Active | Active | 40 | Active | Active | 900 | Active | 1100 |  |  |
| COC(=O)Nc1nc2cc(C(=O)c3cccs3)ccc2[nH]1 [NOCODAZOLE] | 87.5 |  | 910 | 840 | 1800 |  |  |  |  |  |  | Active | 820 |  | 710 | Active |  |
| COc1ccc2nc(-c3ccc(N/C=C\C(=O)c4ccc(OC)c(F)c4)c(C)c3)sc2c1 | 86.1 | Active | 2300 | 600 | 2900 | Active | Active | Active | Active |  | Active | Active | 1400 | Active | 2000 |  | 30 |
